Experimental findings from ChEMBL document CHEMBL4229363, “Design and synthesis of aryloxypropanolamine as β3-adrenergic receptor antagonist in cancer and lipolysis” (Eur J Med Chem, 2018) are described below.

In assay [1] the target is T1, Beta-3 adrenergic receptor (Homo sapiens, UniProt P13945). Briefly: Antagonist activity at human beta3 adrenergic receptor expressed in HEK293 cells co-expressing Galpha16 assessed as inhibition of isoproterenol-induced intercellular calcium mobilization pre-incubated for 10 mins before isoproterenol addition by Fluo-4AM dye-based fluorescence assay. Type of assay: functional, cell-based. The conditions noted are these: read-out: EC50 (the source's name). An outline of the steps:
(§1)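 HEK293 cells stably co-expressing Gα16 and human β1, β2 or β3 receptor, seeded 24 h. Loaded with 2.00 µmol/L Fluo-4 AM in HBSS (BSA, glucose, 250 µmol/L sulfinpyrazone, pH 7.4) for 45 min at 37 °C. Compounds added for 10 min at room temperature, then isoproterenol dispensed. Calcium fluorescence read at ex 485/em 525 nm. IC50 taken from dose-response curves.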
(In general: Calcium assays in cells follow changes in intracellular calcium, usually with a dye or a luminescent sensor.)
Target sequence in this assay (P13945 whole entry): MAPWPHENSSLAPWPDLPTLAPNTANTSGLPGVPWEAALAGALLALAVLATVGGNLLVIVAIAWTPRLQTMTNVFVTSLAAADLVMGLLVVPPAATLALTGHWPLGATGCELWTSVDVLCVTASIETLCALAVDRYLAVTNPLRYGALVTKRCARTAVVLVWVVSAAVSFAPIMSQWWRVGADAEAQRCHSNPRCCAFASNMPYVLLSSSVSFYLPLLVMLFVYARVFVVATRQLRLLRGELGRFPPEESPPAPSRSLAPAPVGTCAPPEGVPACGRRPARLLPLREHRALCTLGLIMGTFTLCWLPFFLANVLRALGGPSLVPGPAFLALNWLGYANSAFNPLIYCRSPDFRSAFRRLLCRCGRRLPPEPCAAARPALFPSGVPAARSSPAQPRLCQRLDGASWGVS

The target in assay [2] is Beta-3 adrenergic receptor (Mus musculus) (UniProt P25962). As to the kind of experiment: Antagonist activity at beta3 adrenergic receptor in mouse 3T3L1 cells assessed as inhibition of isoproterenol-induced lipolysis by measuring glycerol accumulation after 2 hrs. Type of assay: functional, cell-based. An outline of the steps:
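3T3-L1 preadipocytes were grown on gelatin to confluence, then differentiated with 10 µg/ml insulin, 1 µM dexamethasone and 0.5 mM IBMX for 48 hr, followed by insulin alone for 48 hr. Mature adipocytes were washed and given phenol red-free DMEM with 2% fatty acid-free BSA and 1 µM isoproterenol ± antagonist for 2 hr. Glycerol in cleared medium was read by kit at 550 nm. Mean ± SE, three independent experiments.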

Assay [3] has as its target Beta-1 adrenergic receptor (Homo sapiens, UniProt P08588). As to the kind of experiment: Antagonist activity at human beta1 adrenergic receptor expressed in HEK293 cells co-expressing Galpha16 assessed as inhibition of isoproterenol-induced intercellular calcium mobilization pre-incubated for 10 mins before isoproterenol addition by Fluo-4AM dye-based fluorescence assay. Type of assay: functional, cell-based. To be noted: read-out: EC50 (the source's name). An outline of the steps:
as §1

In assay [4] the target is Beta-2 adrenergic receptor (Homo sapiens, UniProt P07550). Briefly: Antagonist activity at human beta2 adrenergic receptor expressed in HEK293 cells co-expressing Galpha16 assessed as inhibition of isoproterenol-induced intercellular calcium mobilization pre-incubated for 10 mins before isoproterenol addition by Fluo-4AM dye-based fluorescence assay. The assay is classed as functional, cell-based. To be noted: read-out: EC50 (the source's name). An outline of the steps: as §1
Sequence of Beta-2 adrenergic receptor (P07550 whole entry): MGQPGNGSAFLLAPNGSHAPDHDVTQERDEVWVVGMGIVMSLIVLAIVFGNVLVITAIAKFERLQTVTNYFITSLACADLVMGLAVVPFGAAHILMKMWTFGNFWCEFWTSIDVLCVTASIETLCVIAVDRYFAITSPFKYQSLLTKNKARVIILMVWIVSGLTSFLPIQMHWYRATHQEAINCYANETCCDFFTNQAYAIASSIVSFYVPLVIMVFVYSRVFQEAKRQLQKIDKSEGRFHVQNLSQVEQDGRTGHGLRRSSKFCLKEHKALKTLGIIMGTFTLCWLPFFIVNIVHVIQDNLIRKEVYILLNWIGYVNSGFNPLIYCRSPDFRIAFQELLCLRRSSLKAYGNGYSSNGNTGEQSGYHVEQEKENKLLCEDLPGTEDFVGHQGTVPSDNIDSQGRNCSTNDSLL

The test system of assay [5] is Mus musculus. As to the kind of experiment: Antilipolytic activity against mouse C26 cells xenografted in BALB/c mouse assessed as reduction in lipolysis of body fat by measuring glycerol content in serum at 2.5 mg/kg, ip dosed daily for 13 days. Type of assay: functional, organism-based.
The target in assay [6] is T1, Beta-3 adrenergic receptor. Briefly: Potency index, ratio of EC50 for L-748,337 to EC50 for test compound for antagonist activity at human beta3 adrenergic receptor expressed in HEK293 cells co-expressing Galpha16 assessed as inhibition of isoproterenol-induced intercellular calcium mobilization pre-incubated for 10 mins before isoproterenol addition by Fluo-4AM dye-based fluorescence assay. The assay is classed as functional, cell-based.
Target sequence in this assay (P13945 whole entry, looked up): as the sequence (P13945 whole entry) above

The subject of assay [7] is Mus musculus. Briefly: Inhibition of tumor-induced body weight loss in BALB/c mouse xenografted with mouse C26 cells assessed as reduction in body weight at 2.5 mg/kg, ip dosed daily for 13 days (reference value: 8.3%). The assay is classed as functional. Also on record: scale not given: the % may be the effect or the level left.
Assay [8] is filed under the species Homo sapiens. As to the kind of experiment: Selectivity index, ratio of EC50 for human beta1 adrenergic receptor to EC50 for human beta3 adrenergic receptor.
Assay [9] deals with Mus musculus. Briefly: Antitumor activity against mouse C26 cells xenografted in BALB/c mouse assessed as decrease in tumor volume at 2.5 mg/kg, ip dosed daily for 13 days. The assay is classed as functional, organism-based.
For assay [10], the species on record is Homo sapiens. As to the kind of experiment: Selectivity index, ratio of EC50 for human beta2 adrenergic receptor to EC50 for human beta3 adrenergic receptor.
For assay [11], the species on record is Homo sapiens. As to the kind of experiment: Selectivity ratio of EC50 for displacement of [125I]iodocyanopindolol for human beta1 adrenergic receptor expressed in CHO dhfr cell membranes to EC50 for displacement of [125I]iodocyanopindolol from human beta3 adrenergic receptor expressed in CHO dhfr cell membranes.
The species named for assay [12] is Homo sapiens. Briefly: Selectivity ratio of EC50 for displacement of [125I]iodocyanopindolol for human beta2 adrenergic receptor expressed in CHO dhfr cell membranes to EC50 for displacement of [125I]iodocyanopindolol from human beta3 adrenergic receptor expressed in CHO dhfr cell membranes. (In a radioligand displacement assay an active substance lowers the binding of a labelled ligand.)

The source made the active and inactive calls. The calls are words filed in the database; no cut-off is given here.

Sequence of Beta-1 adrenergic receptor (P08588 whole entry): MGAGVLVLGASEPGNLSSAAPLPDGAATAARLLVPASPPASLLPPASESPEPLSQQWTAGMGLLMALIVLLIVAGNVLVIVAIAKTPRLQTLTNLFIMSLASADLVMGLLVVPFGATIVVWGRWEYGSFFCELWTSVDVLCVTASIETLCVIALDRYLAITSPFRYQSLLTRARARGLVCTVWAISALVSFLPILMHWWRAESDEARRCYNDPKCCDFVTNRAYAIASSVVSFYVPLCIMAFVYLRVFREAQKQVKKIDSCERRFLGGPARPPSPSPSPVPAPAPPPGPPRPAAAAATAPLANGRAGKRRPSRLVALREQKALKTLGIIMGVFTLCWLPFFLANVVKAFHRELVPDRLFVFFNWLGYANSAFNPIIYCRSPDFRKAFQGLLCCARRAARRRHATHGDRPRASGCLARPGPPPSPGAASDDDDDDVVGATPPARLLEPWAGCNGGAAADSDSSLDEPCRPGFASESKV
Sequence of Beta-3 adrenergic receptor (Mus musculus) (P25962 whole entry): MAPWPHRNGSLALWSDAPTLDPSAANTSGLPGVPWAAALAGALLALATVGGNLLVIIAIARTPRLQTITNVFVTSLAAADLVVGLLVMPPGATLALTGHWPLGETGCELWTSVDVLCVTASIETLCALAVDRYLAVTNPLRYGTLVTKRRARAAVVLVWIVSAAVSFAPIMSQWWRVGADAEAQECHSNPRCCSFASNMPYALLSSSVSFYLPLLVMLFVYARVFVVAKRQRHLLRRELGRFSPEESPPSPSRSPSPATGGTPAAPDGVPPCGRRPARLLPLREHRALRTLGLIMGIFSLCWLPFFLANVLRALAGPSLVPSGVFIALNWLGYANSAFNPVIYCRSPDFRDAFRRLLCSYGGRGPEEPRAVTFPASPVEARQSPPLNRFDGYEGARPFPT

As for `COc1ccc(NC(=O)Nc2ccc(CCNC[C@H](O)COc3cccc4[nH]ccc34)cc2)cc1`, in assay [1], the IC50 worked out at 1.49 nM. Further, the inhibition entry in assay [2] is “Active”.
Consider `CCc1ccccc1OC[C@@H](O)CNCCc1ccc(NC(=O)c2ccccc2)cc1`, for which the IC50 is 7.7 nM in assay [1], 124 nM in assay [3] and 294 nM in [4].
As to `O=C(Nc1ccc(CCNC[C@H](O)COc2cccc3[nH]ccc23)cc1)Nc1ccccc1F`, in assay [1], the IC50 amounted to 3.58 nM.
For the molecule `O=S(=O)(Nc1ccc(CCNC[C@H](O)COc2cccc3[nH]ccc23)cc1)c1ccccc1`, the IC50 was found to be 2.09 nM in assay [1], 14.8 nM in assay [3] and 353 nM in [4].
On to `COc1ccccc1NC(=O)Nc1ccc(CCNC[C@H](O)COc2cccc3[nH]ccc23)cc1`, for which, in [1], the IC50 came out at 8.44 nM.
Regarding `CC(=O)NCc1cccc(OC[C@@H](O)CNCCc2ccc(NS(=O)(=O)Nc3ccccc3)cc2)c1`, the IC50 in [1] amounted to 3.41 nM; in [3], 224 nM; in [4] it was 8430 nM.
As to `O=C(NCCc1ccccc1)Nc1ccc(CCNC[C@H](O)COc2cccc3[nH]ccc23)cc1`, the IC50 in assay [1] is 2.15 nM. Besides, in assay [2], the inhibition result is “Active”.
With `CCc1ccccc1OC[C@@H](O)CNCCc1ccc(NC(=O)Cc2ccccc2)cc1`, the results for the IC50 in assay [1], in assay [3] and in [4] were 8.68 nM, 36.8 nM and 281 nM, respectively.
For `CC(=O)NCc1cccc(OC[C@@H](O)CNCCc2ccc(NC(=O)Nc3ccccc3)cc2)c1`, the IC50 in [1] is 4.7 nM; in assay [3] it was 12700 nM; in [4], 9840 nM.
Take `O=C(Nc1ccc(CCNC[C@H](O)COc2cccc3[nH]ccc23)cc1)NC1CCCCC1`: in assay [1], the IC50 worked out at 2.89 nM. Besides, the inhibition result in assay [2] is “Active”.
With `O=C(Nc1ccc(CCNC[C@H](O)COc2cccc3[nH]ccc23)cc1)Nc1cccc(F)c1`, the IC50 in assay [1] was 2.93 nM.
On to `O=C(Nc1ccc(CCNC[C@H](O)COc2cccc3[nH]ccc23)cc1)c1ccccc1`, for which the IC50 was 1.42 nM in assay [1], 36 nM in assay [3] and 118 nM in assay [4].
Consider `CCc1ccccc1OC[C@@H](O)CNCCc1ccc(NC(=O)Nc2ccccc2)cc1`, for which the values for the IC50 in assay [1], in assay [3] and in assay [4] were 55.5 nM, 426 nM and 1420 nM, respectively.
In the case of `CC(=O)NCc1cccc(OC[C@@H](O)CNCCc2ccc(NC(=O)Cc3ccccc3)cc2)c1`, the results for the IC50 in [1], in assay [3] and in [4] were 4.58 nM, 6200 nM and 15900 nM, respectively.
For `O=C(Cc1ccccc1)Nc1ccc(CCNC[C@H](O)COc2cccc3[nH]ccc23)cc1`, in that order: 1.09 nM, 7.64 nM and 83.1 nM.
Regarding `CCCCCC(=O)Nc1ccccc1NC(=O)Nc1ccc(CCNC[C@H](O)COc2cccc3[nH]ccc23)cc1`, the IC50 in [1] is 2.08 nM.
Regarding `O=C(Nc1ccccc1)Nc1ccc(CCNC[C@H](O)COc2cccc3[nH]ccc23)cc1`, the values for the IC50 in assay [1], in [3] and in assay [4] were 0.512 nM, 2.88 nM and 52.2 nM, respectively. The outcome in the assay on Mus musculus [5] and with Mus musculus [9] was Active. Further, the Ratio EC50 in assay [6] stood at 23; in the assay filed under Homo sapiens [8], 6; in the assay listed under Homo sapiens [10], 100. In the assay on Mus musculus [7], the Activity stood at 4.6%. The inhibition result in [2] is “Active”.
With `CC(C)NC(=O)Nc1ccc(CCNC[C@H](O)COc2cccc3[nH]ccc23)cc1`, in assay [1], the IC50 stood at 1.03 nM. Further, the inhibition result in assay [2] is “Active”.
For `COC(=O)Nc1ccccc1NC(=O)Nc1ccc(CCNC[C@H](O)COc2cccc3[nH]ccc23)cc1`, in assay [1], the IC50 came out at 2.62 nM.
Regarding `O=C(Nc1ccc(F)cc1)Nc1ccc(CCNC[C@H](O)COc2cccc3[nH]ccc23)cc1`, the IC50 in [1] is 2.49 nM. The inhibition result in assay [2] was “Active”.
On to `COc1cccc(NC(=O)Nc2ccc(CCNC[C@H](O)COc3cccc4[nH]ccc34)cc2)c1`, for which, in assay [1], the IC50 amounted to 4.62 nM.
With `CC(=O)NCc1cccc(OC[C@@H](O)CNCCc2ccc(NS(=O)(=O)c3ccccc3)cc2)c1`, the Ratio EC50 in the assay listed under Homo sapiens [11] is over 90; in the assay filed under Homo sapiens [12] it was 45. The inhibition result in [2] was “Active”.
`CCCCCC(=O)Nc1cccc(NC(=O)Nc2ccc(CCNC[C@H](O)COc3cccc4[nH]ccc34)cc2)c1`: the IC50 in [1] is 1.78 nM.
The same measure, in the same setting: in the case of `CCCCCC(=O)Nc1ccc(NC(=O)Nc2ccc(CCNC[C@H](O)COc3cccc4[nH]ccc34)cc2)cc1` it was 10.4 nM.
As for `COC(=O)Nc1ccc(NC(=O)Nc2ccc(CCNC[C@H](O)COc3cccc4[nH]ccc34)cc2)cc1`, the IC50 in [1] was 1.42 nM. Moreover, the inhibition result in assay [2] is “Active”.
Turning to `CCc1ccccc1OC[C@@H](O)CNCCc1ccc(NS(=O)(=O)c2ccccc2)cc1`, the results for the IC50 in assay [1], in assay [3] and in [4] were 11.1 nM, 299 nM and 954 nM, respectively.
For `CC(=O)NCc1cccc(OC[C@@H](O)CNCCc2ccc(NC(=O)c3ccccc3)cc2)c1`, in that order: 7.81 nM, 100000 nM and 6060 nM.
Take `COC(=O)Nc1cccc(NC(=O)Nc2ccc(CCNC[C@H](O)COc3cccc4[nH]ccc34)cc2)c1`: the IC50 in [1] was found to be 1.65 nM.
